# Key:
# [1] = system: HCT-15; assay: Antiproliferative activity against human HCT15 cells after 48 hrs; assay type: functional
# In short: (§1)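 NCI 60-cell screen. Cells were grown in RPMI 1640 with 5% FBS and 2 mM L-glutamine, then plated at 5,000–40,000 cells/well according to doubling time and preincubated for 24 h at 37 °C in 5% CO2. Compounds were dissolved in DMSO at 400× the top final concentration and tested at five 10-fold dilutions from 10−4 to 10−8 M for 48 h. Growth was read spectrophotometrically; GI50 is 50% net protein reduction.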
# [2] = Antiproliferative activity against human HL60(TB) cells after 48 hrs; assay type: functional, HL-60(TB); settings: HL-60, 48 h
# In short: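 NCI 60-line panel screen: cells grown in RPMI 1640 with 5% fetal bovine serum and 2 mM L-glutamine, plated at 5,000–40,000 cells/well by doubling time, and preincubated 24 h at 37 °C in 5% CO2. Drugs were solubilised in DMSO at 400-fold the final maximum and tested at five 10-fold dilutions from 10−4 to 10−8 M for 48 h. Net protein was read spectrophotometrically, and the concentration giving 50% reduction was reported as log10 GI50.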
# [3] = system: SK-MEL-5; assay: Antiproliferative activity against human SKMEL5 cells after 48 hrs; assay type: functional; settings: SK-MEL-5, 48 h, read-out: Log LC50 (the source's name) (converted); in short: as §1
# [4] = system: SNB-19; assay: Antiproliferative activity against human SNB19 cells after 48 hrs; assay type: functional; settings: SNB-19, 48 h; in short: as §1
# [5] = system: NCI-H322M; assay: Antiproliferative activity against human NCI-H322M cells after 48 hrs; assay type: functional; in short: as §1
# [6] = system: OVCAR-5; assay: Antiproliferative activity against human OVCAR5 cells after 48 hrs; assay type: functional; settings: OVCAR-5, 48 h; in short: as §1
# [7] = system: M14; assay: Antiproliferative activity against human M14 cells after 48 hrs; assay type: functional; settings: M14, 48 h; in short: as §1
# [8] = system: MCF7; assay: Antiproliferative activity against human MCF7 cells after 48 hrs; assay type: functional, cell-based; settings: MCF7, 48 h
# [9] = system: SNB-75; assay: Antiproliferative activity against human SNB75 cells after 48 hrs; assay type: functional; settings: SNB-75, 48 h; in short: as §1
# [10] = system: CCRF-CEM; assay: Antiproliferative activity against human CCRF-CEM cells after 48 hrs; assay type: functional; in short: as §1
# [11] = system: T47D; assay: Antiproliferative activity against human T47D cells after 48 hrs; assay type: functional
# In short: (§2)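 NCI 60-cell-line screen. Lines grown in RPMI 1640 with 5% fetal bovine serum and 2 mM L-glutamine, plated at 5,000–40,000 cells/well according to doubling time, left 24 h at 37 °C in 5% CO2. Drug stocks in DMSO at 400-fold the top final concentration. Five 10-fold dilutions, 10−4 to 10−8 M, incubated 48 h. Growth read spectrophotometrically as net protein; GI50 taken as 50% reduction.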
# [12] = system: IGROV-1; assay: Antiproliferative activity against human IGROV1 cells after 48 hrs; assay type: functional; settings: IGROV-1, 48 h, read-out: Log TGI (converted); in short: as §1
# [13] = system: OVCAR-3; assay: Antiproliferative activity against human OVCAR-3 cells after 48 hrs; assay type: functional; settings: OVCAR-3, 48 h; in short: as §1
# [14] = system: SN12C; assay: Antiproliferative activity against human SN12C cells after 48 hrs; assay type: functional; in short: as §1
# [15] = system: NCI-H226; assay: Antiproliferative activity against human NCI-H226 cells after 48 hrs; assay type: functional; settings: NCI-H226, 48 h; in short: as §1
# [16] = system: OVCAR-8; assay: Antiproliferative activity against human OVCAR8 cells after 48 hrs; assay type: functional; settings: OVCAR-8, 48 h; in short: as §1
# [17] = system: Hs-578T; assay: Antiproliferative activity against human HS578T cells after 48 hrs; assay type: functional; in short: as §1
# [18] = system: SW-620; assay: Antiproliferative activity against human SW620 cells after 48 hrs; assay type: functional; settings: SW-620, 48 h; in short: as §2
# [19] = system: HT-29; assay: Antiproliferative activity against human HT29 cells after 48 hrs; assay type: functional; settings: HT-29, 48 h; in short: as §1
# [20] = system: RXF 393; assay: Antiproliferative activity against human RXF393 cells after 48 hrs; assay type: functional; settings: RXF 393, 48 h; in short: as §1
# [21] = system: KM12; assay: Antiproliferative activity against human KM12 cells after 48 hrs; assay type: functional; settings: for CC50: read-out: Log LC50 (the source's name) (converted); in short: as §1
# [22] = system: UACC-257; assay: Antiproliferative activity against human UACC257 cells after 48 hrs; assay type: functional; settings: UACC-257, 48 h; in short: as §2
# [23] = Antiproliferative activity against human […] cells after 48 hrs; assay type: functional; in short: as §1
# [24] = system: HOP-62; assay: Antiproliferative activity against human HOP62 cells after 48 hrs; assay type: functional; settings: HOP-62, 48 h; in short: as §1
# [25] = system: UACC-62; assay: Antiproliferative activity against human UACC62 cells after 48 hrs; assay type: functional; settings: UACC-62, 48 h; in short: as §2
# [26] = system: CAKI-1; assay: Antiproliferative activity against human CAKI1 cells after 48 hrs; assay type: functional; settings: CAKI-1, 48 h; in short: as §1
# [27] = read-out: Log LC50 (the source's name) (converted)
structure (smiles),measurement,setting,value
CCCCCCCCCCCCCCN[C@@H](C)[C@H](O)c1ccccc1,LC50,[1],6.31 µM
same,GI50,"[1]; Homo sapiens, HCT-15, 48 h",1.91 µM
same,LC50,"[1]; Homo sapiens, HCT-15, 48 h",5.89 µM
same,GI50,[2],2 µM
same,LC50,[2],8.13 µM
same,TGI,[2]; read-out: Log TGI (converted),3.98 µM
same,CC50,[3],> 100 µM
same,GI50,[4],1.7 µM
same,CC50,[4]; [27],5.89 µM
same,TGI,[4]; read-out: Log TGI (converted),3.16 µM
same,GI50,[5],2.04 µM
same,CC50,[5]; [27],6.61 µM
same,TGI,[5]; read-out: Log TGI (converted),3.72 µM
same,GI50,[6],1.7 µM
same,CC50,[6]; [27],5.75 µM
same,TGI,[6]; read-out: Log TGI (converted),3.16 µM
same,GI50,[7],1.95 µM
same,LC50,[7],6.31 µM
same,TGI,[7]; read-out: Log TGI (converted),3.55 µM
same,GI50,[8],1.82 µM
same,LC50,[8],6.31 µM
same,TGI,[8]; read-out: Log TGI (converted),3.39 µM
same,GI50,[9],1.7 µM
same,CC50,[9]; [27],6.61 µM
same,TGI,[9]; read-out: Log TGI (converted),3.39 µM
same,GI50,[10],2.4 µM
same,CC50,[10]; [27],> 100 µM
same,TGI,[10]; read-out: Log TGI (converted),5.13 µM
same,GI50,[11],2.09 µM
same,CC50,[11]; [27],7.59 µM
same,TGI,[11]; read-out: Log TGI (converted),3.98 µM
same,TGI,[12],3.55 µM
same,GI50,[13],1.66 µM
same,TGI,[13]; read-out: Log TGI (converted),3.16 µM
same,GI50,[14],1.82 µM
same,LC50 (50% net cell kill),[14],6.76 µM
same,TGI,[14]; read-out: Log TGI (converted),3.47 µM
same,GI50,[15],1.95 µM
same,TGI,[15]; read-out: Log TGI (converted),3.8 µM
same,GI50,[16],1.91 µM
same,TGI,[16]; read-out: Log TGI (converted),4.07 µM
same,GI50,[17],2.19 µM
same,LC50,[17],> 100 µM
same,TGI,[17]; read-out: Log TGI (converted),5.5 µM
same,GI50,[18],2.04 µM
same,LC50 (concentration killing 50% of cells),[18],> 100 µM
same,GI50,[19],1.86 µM
same,LC50,[19],6.76 µM
same,TGI,[19]; read-out: Log TGI (converted),3.55 µM
same,GI50,[20],1.66 µM
same,CC50,[20]; [27],6.03 µM
same,TGI,[20]; read-out: Log TGI (converted),3.16 µM
same,GI50,"[21]; Homo sapiens, KM12, 48 h",1.86 µM
same,CC50,"[21]; Homo sapiens, KM12, 48 h",6.31 µM
same,CC50,[21],5.62 µM
same,GI50,[22],1.86 µM
same,CC50,[22]; [27],6.76 µM
same,TGI,[22]; read-out: Log TGI (converted),3.55 µM
same,GI50,[23],2 µM
same,TGI,[23]; read-out: Log TGI (converted),3.8 µM
same,GI50,[24],1.95 µM
same,CC50,[24]; [27],6.17 µM
same,TGI,[24]; read-out: Log TGI (converted),3.47 µM
same,GI50,[25],1.82 µM
same,LC50,[25],6.31 µM
same,TGI,[25]; read-out: Log TGI (converted),3.39 µM
same,GI50,[26],1.95 µM
same,CC50,[26]; [27],5.89 µM
same,TGI,[26]; read-out: Log TGI (converted),3.39 µM
